Screening data from PubChem.
Sampled rows, rich in hits. Any-hit rate of the full collection: about 2.2%.
NR2E3 ag-1 = inhibitors of NR2E3-RetCOR corepressor binding, primary screen, NR2E3 agonist project, biochemical, TR-FRET, GST-NR2E3, biotin-RetCOR; Photoreceptor-specific nuclear receptor (Homo sapiens), Q9Y5X4; 1536-well; inhibition of corepressor binding, % at 4.78 µM; 320,000 tested, 0.12% active; AID 2300, 2010;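 active means percent inhibition above the cutoff of mean plus 3 SD of all tested compounds, set per screening campaign, cut at about 20% in these data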;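 further: 0% = DMSO wells and 100% = biotin wells as full block of FRET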
Target sequence (Q9Y5X4 whole entry, looked up): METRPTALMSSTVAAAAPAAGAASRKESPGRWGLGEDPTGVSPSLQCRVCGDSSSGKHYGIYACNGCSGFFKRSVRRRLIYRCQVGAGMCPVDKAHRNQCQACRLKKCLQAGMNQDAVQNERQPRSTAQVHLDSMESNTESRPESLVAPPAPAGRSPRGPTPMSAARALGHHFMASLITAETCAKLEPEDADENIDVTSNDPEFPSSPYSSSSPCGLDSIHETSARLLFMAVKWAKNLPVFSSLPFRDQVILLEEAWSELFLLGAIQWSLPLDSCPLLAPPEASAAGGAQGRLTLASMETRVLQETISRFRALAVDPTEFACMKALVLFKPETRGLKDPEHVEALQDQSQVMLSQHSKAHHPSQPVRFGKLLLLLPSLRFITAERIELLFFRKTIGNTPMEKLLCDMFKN
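Assay system: NR2E3–RetCOR corepressor complex. Quantity: 1.35 nM GST-NR2E3. Buffer or medium: pH 7.5 Tris-based buffer. Reagent: biotinylated RetCOR corepressor at 7 nM final. Schedule: 5 h at 4 °C. Detection: TR-FRET, emission read at 617 and 671 nm. Replicates: one well per compound, singlicate testing.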
FXN GAA850 act = FXN promoter activators, primary screen, cell-based, luciferase luminescence, HEK293 lucGAA850. HEK293 lucGAA850 FXN promoter luciferase reporter, 24 h; percent of 10 µM SAHA response. activation, % at 6 µM. 360,000 tested, 0.56% active. AID 540364, 2011;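 active means activation above the average of all compounds screened plus 3 SD, cutoff fixed separately per campaign, cut at about 7.5% in these data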;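 further: 0% = DMSO wells and 100% = 10 µM SAHA wells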
HIV Env fusion = inhibitors of HIV-1 Env-driven cell-cell fusion, primary screen, HeLa-JRFL effector, CEM21 target cells, luciferase. inhibition, % at 12.3 µM. 360,000 tested, 1.1% active;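 active means mean replicate inhibition score of at least 50 and every replicate individually at or above 50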;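 further: 0% = plate neutral controls and 100% = maraviroc near 300 nM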
GalR3 antag = GalR3 antagonists in HEK293 cells, primary screen, cell-based, fluorescence readout. Galanin receptor type 3 (Homo sapiens), O60755. HEK293 GalR3-CNG cAMP membrane potential fluorescence; galR3 body fused to GalR1 C-terminus. inhibition, % at 3 µM. 360,000 tested, 0.44% active. AID 651719, 2012;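 active means inhibition above the screen-wide average plus 3 SD, cut at about 13% in these data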;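 further: forskolin and galanin both at EC90 stimulate the cells; cAMP rise reported by CNG channel membrane potential dye signal; 0% = forskolin plus galanin with DMSO and 100% = forskolin alone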
Target sequence (O60755 1-299 limits assumed): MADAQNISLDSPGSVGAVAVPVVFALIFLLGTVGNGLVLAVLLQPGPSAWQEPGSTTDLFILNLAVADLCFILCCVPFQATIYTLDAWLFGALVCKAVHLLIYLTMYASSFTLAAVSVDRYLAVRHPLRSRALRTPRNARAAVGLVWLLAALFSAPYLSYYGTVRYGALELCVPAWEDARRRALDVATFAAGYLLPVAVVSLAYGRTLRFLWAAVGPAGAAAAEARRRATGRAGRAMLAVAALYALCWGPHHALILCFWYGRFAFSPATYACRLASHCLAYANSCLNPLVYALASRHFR
V-ATPase pHluor = regulators of yeast V-ATPase proton pumping, primary screen, pHLuorin cytosolic pH fluorescence; S. cerevisiae; response, % at 10 µM; 350,000 tested, 0.37% active; AID 504577, 2011; in the data active means response mostly above about 7.3%, no sharp cut-off; inactive means mostly below about 5.4%; further: actives read high
NR2E3 ag-2 = NR2E3 agonists in two-hybrid cells, primary screen, cell-based, luminescence, CHO-S, Gal4-NCOR/VP16-NR2E3; luciferase; inhibition of corepressor binding, % at 3.98 µM; 360,000 tested, 0.35% active;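 active means inhibition above the mean of all tested compounds plus 3 SD, cut at about 70% in these data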;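 further: 0% = DMSO with NR2E3 transfected cells and 100% = cells lacking NR2E3 construct; higher means lower luciferase signal from less NR2E3 corepressor binding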
An asterisk follows results filed as active; x = no result given; [ ] = remark or other dose.

SMILES | NR2E3 ag-1 | FXN GAA850 act | HIV Env fusion | GalR3 antag | V-ATPase pHluor | NR2E3 ag-2
CCNC(=O)C[C@@H]1CC[C@@H]2[C@@H](COc3ccc(NC(=O)c4cscn4)cc3C(=O)N2C)O1 | x | x | 18.1[16.7 µM] | x | x | x
CCCCCCCCCCn1ccc(=N)cc1 | 3.6 | -8.8 | 77.5* | 97.0* | 4.2 | 43.7
COc1ccc(OC)c(-c2nnc3n2N=C(c2ccc(OC)c(OC4CCCC4)c2)CS3)c1 | x | -2.6 | -53.8 | 0.6 | -3.3 | 15.1
CCOC(=O)[C@@H]1[C@H]2COc3ccc(Br)cc3[C@@H]2N2C(=O)N(c3ccc(OC)cc3)C(=O)[C@]12C | 2.8 | -0.4 | x | x | 1.6 | 13.1
CC(C)CCSc1nc2[nH]ncc2c(=O)[nH]1 | -4.8 | 1.3 | -20.1 | -0.8 | 48.0* | -5.4
CC(C)CCOC(=O)C[N+](C)(C)CCOC1CC2CCC1(C)C2(C)C (stereo not drawn) | 0.6 | 2.9 | 76.3* | -9.8 | 3.8 | -13.5
CC(C)NC(=O)Nc1ccc2c(c1)C(=O)N([C@@H](C)CO)C[C@H](C)[C@@H](CN(C)C(=O)CCC(F)(F)F)OCCCC[C@H](C)O2 | x | x | 14.7[16.7 µM] | x | x | x
COc1cccc2[nH]c3c(N4CCc5ccccc5C4)ncnc3c12 | 2.3 | x | x | x | x | x
CCOC(=O)c1nc(Nc2ccc(N3CCC(C)CC3)cc2)c2ccccc2n1 | 0.1 | -0.7 | 62.3* | 5.0 | -1.0 | -10.6
CCCCNc1nc2c(c(=O)n(C)c(=O)n2C)n1CCC | 4.8 | 2.3 | 4.0 | 1.1 | 0.0 | -0.8
COCC(=O)N(C)C[C@H]1Oc2cc(-c3cncnc3)ccc2S(=O)(=O)N([C@@H](C)CO)C[C@@H]1C | x | x | 7.5[16.7 µM] | x | x | x
Cc1nnc(SCC(=O)N2CCC(Cc3ccccc3)CC2)n(N)c1=O | 1.9 | 0.9 | x | -0.2 | 13.4 | -11.4
CCCNC(=O)C[C@@H]1C[C@@H]2c3cc(NC(=O)Cc4ccncc4)ccc3O[C@@H]2[C@@H](CO)O1 | x | x | 93.3*[16.7 µM] | x | x | x
COC(=O)[C@]1(C)N[C@H](CN(C)S(=O)(=O)c2ccc(-c3ccccc3)cc2)[C@@H]2C(=O)N(Cc3ccccc3)C(=O)[C@@H]21 | x | 5.0 | 80.6* | -3.0 | 2.0 | 2.5
CC[C@H](C)[C@H](NS(=O)(=O)c1ccc(C)cc1)C(=O)N1CCC(C(=O)N[C@H](C(=O)O)C(C)C)CC1 | 0.1 | -1.2 | x | x | 0.7 | 7.3
CC(=O)Nc1ccc(S(=O)(=O)N2CCC(C(=O)c3ccc(F)cc3)CC2)cc1 | -3.9 | -1.0 | -7.7 | -7.1 | -1.5 | -19.7
O=C(O)c1cc(N/N=C/c2ccc(-c3ccccc3)cc2)ccc1Cl | x | 2.9 | -176.8 | -7.4 | -0.6 | -165.8
COc1ccc(-n2nnnc2-c2cccc(OC)c2)cc1 | 4.0 | -3.9 | 56.4* | -5.3 | 3.4 | -53.5
Clc1ccc(OCCOCCNCc2ccccc2)cc1Cl | 1.0 | 0.5 | 55.5* | 1.4 | 0.6 | 18.2
CCOc1ccccc1N(CC(=O)Nc1cccnc1)S(C)(=O)=O | 1.6 | -0.4 | 10.7 | -4.3 | 5.3 | -10.4
O=c1c2ccc(F)cc2sn1-c1ccccc1 | x | -3.4 | 35.1 | -0.8 | -0.4 | -20.3
CCCCCNC(=O)C(c1ccncc1)n1c(=O)c(-c2cc3ccccc3[nH]2)nc2ccccc21 (stereo not drawn) | x | x | 74.9* | -0.7 | x | x
c1ccc(-c2nn3c(C4CCCCC4)nnc3s2)cc1 | 1.9 | 2.3 | 10.5 | 0.1 | -0.7 | 12.8
O=C(O)C[C@H]1C[C@H]2c3cc(NC(=O)CC4CC4)ccc3O[C@H]2[C@H](CO)O1 | x | x | -1.3[16.7 µM] | x | x | x
Cc1noc(C)c1NC(=O)Nc1ccc2c(c1)C(=O)N([C@@H](C)CO)C[C@H](C)[C@H](CN(C)S(=O)(=O)c1ccc(F)cc1)OCCCC[C@H](C)O2 | x | x | 55.2*[16.7 µM] | x | x | x
SMILES | NR2E3 ag-1 | FXN GAA850 act | HIV Env fusion | GalR3 antag | V-ATPase pHluor | NR2E3 ag-2
COc1ccc2c(C)c(CCC(=O)NC3CC3)c(=O)oc2c1 | 3.8 | 0.5 | x | -9.0 | -2.3 | -40.6
O=C(C1CCN(S(=O)(=O)c2ccccc2)CC1)N1CCN(c2ccccc2)CC1 | 2.2 | 2.4 | 60.7* | -3.6 | -2.1 | -1.0
COc1cccc(S(=O)(=O)Nc2ccc3c(c2)[C@@H]2C[C@H](CC(=O)N[C@@H](C)c4ccccc4)O[C@@H](CO)[C@@H]2O3)c1 | x | x | -11.8[16.7 µM] | x | x | x
O=C(CN1CCOCC1)N[C@@H]1CC[C@@H](CCNC(=O)Nc2cc(F)ccc2F)O[C@@H]1CO | x | x | 5.2[16.7 µM] | x | x | x
Cc1ccc(S(=O)(=O)Nc2ccc3c(c2)C(=O)N([C@@H](C)CO)C[C@H](C)[C@@H](CN(C)Cc2ccc(C(=O)O)cc2)O3)cc1 | x | x | 9.1[16.7 µM] | x | x | x
COc1ccc(S(=O)(=O)N(C)C[C@@H]2Oc3ccc(NC(=O)c4ccncc4)cc3CC(=O)N([C@@H](C)CO)C[C@@H]2C)cc1 | x | x | -2.3[16.7 µM] | x | x | x
Cc1cc(C)cc(SCc2noc(C(=O)NCc3ccccc3)c2C(=O)NCc2ccccc2)c1 | -0.8 | -0.2 | 63.6* | 3.0 | -4.2 | 7.8
O=C(Nc1cccc2c1CCCC2)c1cc([N+](=O)[O-])ccc1Cl | 1.5 | -11.6 | x | -8.3 | 9.7* | 7.9
C=CCC[C@H](Cc1ccc(F)cc1)C(=O)O[C@H](CNC(=O)[C@@H](CC=C)CC(=O)N(CCO)Cc1ccccc1)c1ccccc1 | x | -0.7 | 129.2* | -8.3 | -2.2 | -13.1
CCC(C)(C)c1ccc(OCCCC[n+]2ccccc2)c(C(C)(C)CC)c1 | 2.6 | -2.1 | 76.9* | -3.3 | -3.2 | -1.9
CC1CCN(C(=O)COC(=O)Cc2c[nH]c3ccccc23)CC1 | 2.0 | -1.3 | -7.9 | -2.0 | 13.1* | -0.5
